≈ marks a conversion by molar mass, not a printed value.
Tests used:
Bacillus subtilis [1] = assay: Decrease in yisY gene expression in Bacillus subtilis W168 by microarray analysis; type: functional
In short: (§1)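 W168 grown in Ca2+-supplemented Mueller-Hinton broth at 37°C to OD600 0.4, split, and one half exposed to 1 μg/ml daptomycin for 20 min. Total RNA from three biological replicates; cDNA labeled with Alexa Fluor 555/647 and co-hybridized at 42°C for 16–18 h. Genes with summed intensity <20 or SD > mean were dropped. Fold change is treated/untreated signal, from ≥6 spot measurements.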

Bacillus subtilis [2] = assay: Antibacterial activity against sigWM gene-deficient Bacillus subtilis CU1065 double mutant by liquid growth inhibition assay; type: functional
In short: (§2)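 Daptomycin MIC by liquid growth inhibition. Overnight cultures diluted 1:100, grown to mid-log, rediluted to 5 × 10^5 CFU/ml in Mueller-Hinton broth with 50 mg/liter Ca2+. At least 10 concentrations near the predicted MIC, plus a no-drug control, added at start; 200 μl. OD600 read every 20 min for 24 h at 37°C with shaking. Inhibition: 24 h OD600 <0.05. MIC is the mode of at least triplicates.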

Bacillus subtilis [3] = assay: Induction of yebC gene expression in Bacillus subtilis W168 by microarray analysis; type: functional; in short: as §1
Bacillus subtilis [4] = assay: Induction of ywaC gene expression in Bacillus subtilis W168 by microarray analysis; type: functional
In short: (§3)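 W168 cultures in Mueller-Hinton broth with 50 mg/liter Ca2+, 37°C with shaking, grown to mid-log phase (OD600 0.4) from a 1:1,000 overnight dilution. Split: one half given 1 μg/ml daptomycin for 20 min, the other left untreated. Total RNA from three biological replicates; cDNA labeled with Alexa Fluor 555 or 647 and hybridized 16 to 18 h at 42°C. Induction = treated/untreated signal intensity, duplicate spots on three arrays.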

Bacillus subtilis [5] = assay: Antibacterial activity against liaIHGFSR gene-deficient Bacillus subtilis W168 mutant by liquid growth inhibition assay; type: functional; in short: as §2
Bacillus subtilis [6] = assay: Antibacterial activity against ywnE gene-deficient Bacillus subtilis CU1065 mutant by liquid growth inhibition assay; type: functional; in short: as §2
Bacillus subtilis [7] = assay: Induction of yvrI gene expression in Bacillus subtilis W168 by microarray analysis; type: functional; in short: as §3
Bacillus subtilis [8] = assay: Antibacterial activity against sigW gene-deficient Bacillus subtilis CU1065 mutant by liquid growth inhibition assay; type: functional; in short: as §2
Bacillus subtilis [9] = assay: Decrease in yknU gene expression in Bacillus subtilis W168 by microarray analysis; type: functional; in short: as §1
Bacillus subtilis [10] = assay: Induction of yoeB gene expression in Bacillus subtilis W168 by microarray analysis; type: functional; in short: as §1
Bacillus subtilis [11] = assay: Decrease in rpsT gene expression in Bacillus subtilis W168 by microarray analysis; type: functional; in short: as §1
Bacillus subtilis [12] = assay: Decrease in hutM gene expression in Bacillus subtilis W168 by microarray analysis; type: functional; in short: as §1
Bacillus subtilis [13] = assay: Antibacterial activity against yhcYZ gene-deficient Bacillus subtilis CU1065 mutant by liquid growth inhibition assay; type: functional; in short: as §2
Bacillus subtilis [14] = assay: Antibacterial activity against liaIH, mprF and pspA gene-deficient Bacillus subtilis CU1065 mutant by liquid growth inhibition assay; type: functional; in short: as §2
Bacillus subtilis [15] = assay: Decrease in yitI gene expression in Bacillus subtilis W168 by microarray analysis; type: functional; in short: as §1
Bacillus subtilis [16] = assay: Decrease in yxeM gene expression in Bacillus subtilis W168 by microarray analysis; type: functional; in short: as §1
Bacillus subtilis [17] = assay: Induction of sigM gene expression in Bacillus subtilis W168 by microarray analysis; type: functional; in short: as §1
Bacillus subtilis [18] = assay: Induction of yhdL gene expression in Bacillus subtilis W168 by microarray analysis; type: functional; in short: as §1
Bacillus subtilis [19] = assay: Decrease in rpmB gene expression in Bacillus subtilis W168 by microarray analysis; type: functional; in short: as §1
Bacillus subtilis [20] = assay: Decrease in yvkN gene expression in Bacillus subtilis W168 by microarray analysis; type: functional; in short: as §1
Bacillus subtilis [21] = assay: Antibacterial activity against sigXM gene-deficient Bacillus subtilis CU1065 double mutant by liquid growth inhibition assay; type: functional; in short: as §2
Bacillus subtilis [22] = assay: Induction of yvrL gene expression in Bacillus subtilis W168 by microarray analysis; type: functional; in short: as §3
Bacillus subtilis [23] = assay: Induction of yocH gene expression in Bacillus subtilis W168 by microarray analysis; type: functional; in short: as §1
Bacillus subtilis [24] = assay: Induction of yxjI gene expression in Bacillus subtilis W168 by microarray analysis; type: functional; in short: as §3
Bacillus subtilis [25] = assay: Decrease in degR gene expression in Bacillus subtilis W168 by microarray analysis; type: functional; in short: as §1
Bacillus subtilis [26] = assay: Antibacterial activity against mprF and ugtP gene-deficient Bacillus subtilis CU1065 mutant by liquid growth inhibition assay; type: functional; in short: as §2
Bacillus subtilis [27] = assay: Antibacterial activity against liaH and sigW gene-deficient Bacillus subtilis CU1065 mutant by liquid growth inhibition assay; type: functional; in short: as §2
Bacillus subtilis [28] = assay: Antibacterial activity against sigMWX and liaIH gene-deficient Bacillus subtilis CU1065 mutant by liquid growth inhibition assay; type: functional; in short: as §2
Bacillus subtilis [29] = assay: Antibacterial activity against psd and mprF gene-deficient Bacillus subtilis CU1065 mutant by liquid growth inhibition assay; type: functional; in short: as §2
Bacillus subtilis [30] = assay: Antibacterial activity against sigM gene-deficient Bacillus subtilis CU1065 mutant by liquid growth inhibition assay; type: functional; in short: as §2
Bacillus subtilis [31] = assay: Antibacterial activity against mprF and pssA gene-deficient Bacillus subtilis CU1065 mutant by liquid growth inhibition assay; type: functional; in short: as §2
Bacillus subtilis [32] = assay: Antibacterial activity against liaIH and mprF gene-deficient Bacillus subtilis W168 mutant by liquid growth inhibition assay; type: functional; in short: as §2
Bacillus subtilis [33] = assay: Decrease in ywfB gene expression in Bacillus subtilis W168 by microarray analysis; type: functional; in short: as §1
Bacillus subtilis [34] = assay: Antibacterial activity against des and pspA gene-deficient Bacillus subtilis W168 mutant by liquid growth inhibition assay
Bacillus subtilis [35] = assay: Antibacterial activity against Bacillus subtilis CU1065 mutant with mprF gene overexpression by liquid growth inhibition assay; type: functional; in short: as §2
Bacillus subtilis [36] = assay: Induction of maf gene expression in Bacillus subtilis W168 by microarray analysis; type: functional; in short: as §1
Bacillus subtilis [37] = assay: Antibacterial activity against liaIH and pspA gene-deficient Bacillus subtilis CU1065 mutant by liquid growth inhibition assay; type: functional; in short: as §2
Bacillus subtilis [38] = assay: Antibacterial activity against des gene-deficient Bacillus subtilis W168 mutant by liquid growth inhibition assay; type: functional; in short: as §2
Bacillus subtilis [39] = assay: Induction of yuaF gene expression in Bacillus subtilis W168 by microarray analysis; type: functional; in short: as §1
Bacillus subtilis [40] = assay: Induction of yhcZ gene expression in Bacillus subtilis W168 by microarray analysis; type: functional; in short: as §1
Bacillus subtilis [41] = assay: Antibacterial activity against sigX gene-deficient Bacillus subtilis CU1065 mutant by liquid growth inhibition assay; type: functional; in short: as §2
Bacillus subtilis [42] = assay: Antibacterial activity against Bacillus subtilis CU1065 mutant by liquid growth inhibition assay; type: functional; in short: as §2
Bacillus subtilis [43] = assay: Decrease in yxeQ gene expression in Bacillus subtilis W168 by microarray analysis; type: functional; in short: as §1
Bacillus subtilis [44] = assay: Antibacterial activity against pspA gene-deficient Bacillus subtilis CU1065 mutant by liquid growth inhibition assay; type: functional; in short: as §2
Bacillus subtilis [45] = assay: Antibacterial activity against sigXM and liaIH gene-deficient Bacillus subtilis CU1065 mutant by liquid growth inhibition assay; type: functional; in short: as §2
Bacillus subtilis [46] = assay: Decrease in yvzA gene expression in Bacillus subtilis W168 by microarray analysis; type: functional; in short: as §1
Bacillus subtilis [47] = assay: Decrease in ywdE gene expression in Bacillus subtilis W168 by microarray analysis; type: functional; in short: as §1
Bacillus subtilis [48] = assay: Antibacterial activity against Bacillus subtilis CU1066 with depletion in pgsA gene by liquid growth inhibition assay; type: functional; conditions: CU1065, in the assay text read “CU1065” for “CU1066”
In short: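 Liquid growth inhibition in Mueller-Hinton broth with 50 mg/liter Ca2+. Overnight cultures diluted 1:100, grown to mid-log, rediluted to 5 × 10^5 CFU/ml, then given at least 10 daptomycin concentrations near the predicted MIC plus a drug-free control. OD600 read every 20 min for 24 h at 37°C with shaking. MIC is the mode of at least triplicates of the lowest concentration giving final OD600 <0.05.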

Bacillus subtilis [49] = assay: Antibacterial activity against liaF gene-deficient Bacillus subtilis W168 mutant by liquid growth inhibition assay; type: functional; in short: as §2
Bacillus subtilis [50] = assay: Induction of yuaG gene expression in Bacillus subtilis W168 by microarray analysis; type: functional; in short: as §1

## CCCCCCCCCC(=O)N[C@@H](Cc1c[nH]c2ccccc12)C(=O)N[C@H](CC(N)=O)C(=O)N[C@@H](CC(=O)O)C(=O)N[C@@H]1C(=O)NCC(=O)N[C@@H](CCCN)C(=O)N[C@@H](CC(=O)O)C(=O)N[C@H](C)C(=O)N[C@@H](CC(=O)O)C(=O)NCC(=O)N[C@H](CO)C(=O)N[C@@H]([C@H](C)CC(=O)O)C(=O)N[C@@H](CC(=O)c2ccccc2N)C(=O)O[C@@H]1C
Bacillus subtilis [1]
  fold change (FC): 0.5
Bacillus subtilis [2]
  MIC: 0.7 µg/mL (≈ 0.432 µM)
Bacillus subtilis [3]
  fold change (FC): 3.6
Bacillus subtilis [4]
  fold change (FC): 3.5
Bacillus subtilis [5]
  MIC: 0.3 µg/mL (≈ 0.185 µM)
Bacillus subtilis [6]
  MIC: 1 µg/mL (≈ 0.617 µM)
Bacillus subtilis [7]
  fold change (FC): 574
Bacillus subtilis [8]
  MIC: 0.8 µg/mL (≈ 0.494 µM)
Bacillus subtilis [9]
  fold change (FC): 7.8
Bacillus subtilis [10]
  fold change (FC): 2.1
Bacillus subtilis [11]
  fold change (FC): 0.5
Bacillus subtilis [12]
  fold change (FC): 3.2
Bacillus subtilis [13]
  MIC: 0.8 µg/mL (≈ 0.494 µM)
Bacillus subtilis [14]
  MIC: 0.2 µg/mL (≈ 0.123 µM)
Bacillus subtilis [15]
  fold change (FC): 2.9
Bacillus subtilis [16]
  fold change (FC): 0.4
Bacillus subtilis [17]
  fold change (FC): 2.1
Bacillus subtilis [18]
  fold change (FC): 2.5
Bacillus subtilis [19]
  fold change (FC): 0.5
Bacillus subtilis [20]
  fold change (FC): 26
Bacillus subtilis [21]
  MIC: 0.6 µg/mL (≈ 0.37 µM)
Bacillus subtilis [22]
  fold change (FC): 535
Bacillus subtilis [23]
  fold change (FC): 0.5
Bacillus subtilis [24]
  fold change (FC): 2.1
Bacillus subtilis [25]
  fold change (FC): 0.5
Bacillus subtilis [26]
  MIC: 0.6 µg/mL (≈ 0.37 µM)
Bacillus subtilis [27]
  MIC: 0.3 µg/mL (≈ 0.185 µM)
Bacillus subtilis [28]
  MIC: 0.2 µg/mL (≈ 0.123 µM)
Bacillus subtilis [29]
  MIC: 0.9 µg/mL (≈ 0.555 µM)
Bacillus subtilis [30]
  MIC: 0.8 µg/mL (≈ 0.494 µM)
Bacillus subtilis [31]
  MIC: 0.9 µg/mL (≈ 0.555 µM)
Bacillus subtilis [32]
  MIC: 0.2 µg/mL (≈ 0.123 µM)
Bacillus subtilis [33]
  fold change (FC): 7.9
Bacillus subtilis [34]
  MIC: 0.9 µg/mL (≈ 0.555 µM)
Bacillus subtilis [35]
  MIC: 1.3 µg/mL (≈ 0.802 µM)
Bacillus subtilis [36]
  fold change (FC): 2.5
Bacillus subtilis [37]
  MIC: 0.2 µg/mL (≈ 0.123 µM)
Bacillus subtilis [38]
  MIC: 0.9 µg/mL (≈ 0.555 µM)
Bacillus subtilis [39]
  fold change (FC): 4.8
Bacillus subtilis [40]
  fold change (FC): 2.2
Bacillus subtilis [41]
  MIC: 1 µg/mL (≈ 0.617 µM)
Bacillus subtilis [42]
  MIC: 1 µg/mL (≈ 0.617 µM)
Bacillus subtilis [43]
  fold change (FC): 0.5
Bacillus subtilis [44]
  MIC: 1 µg/mL (≈ 0.617 µM)
Bacillus subtilis [45]
  MIC: 0.2 µg/mL (≈ 0.123 µM)
Bacillus subtilis [46]
  fold change (FC): 10
Bacillus subtilis [47]
  fold change (FC): 9.9
Bacillus subtilis [48]
  MIC: 8 µg/mL (≈ 4.94 µM)
Bacillus subtilis [49]
  MIC: 1 µg/mL (≈ 0.617 µM)
Bacillus subtilis [50]
  fold change (FC): 2
